Measured values as given in ChEMBL document CHEMBL1151850, “Triterpenoid saponins from Dianthus versicolor” (J Nat Prod, 2009).

Experiments:
[1] = tested on: HFL1; assay: Cytotoxicity against human HFL1 cells after 24 hrs by MTT assay; type: cell-based; details: HFL1, 24 h
Method in brief: (§1)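 Grown in DMEM with 10% fetal calf serum, 2 mM L-glutamine and penicillin/streptomycin at 37 °C, 5% CO2. 10^4 cells/well adhered 24 h before serial dilutions were added (DMSO stock diluted in medium, final DMSO <1%), in parallel triplicate wells. After 24 h exposure, MTT added for 4 h. Formazan dissolved in DMSO; viability read as absorbance at 570 nm.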

[2] = tested on: MCF7; assay: Cytotoxicity against human MCF7 cells after 24 hrs by MTT assay; type: functional, cell-based; details: MCF7, 24 h; method in brief: as §1
[3] = Cytotoxicity against human BGC803 cells after 24 hrs by MTT assay; type: functional, cell-based; details: BGC803, 24 h
Method in brief: (§2)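 Cells kept at 37 °C, 5% CO2 in RPMI-1640 with 10% fetal calf serum, subcultured twice weekly. Plated at 10^4 cells/well and allowed to adhere 24 h. Serial dilutions added from DMSO stock diluted in RPMI-1640, final DMSO below 1%, triplicate wells. After 24 h, MTT added for 4 h. Formazan dissolved in DMSO, absorbance read at 570 nm.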

[4] = Cytotoxicity against human EVC304 cells after 24 hrs by MTT assay; type: cell-based; details: EVC304, 24 h; method in brief: as §2
[5] = tested on: HepG2; assay: Cytotoxicity against human HepG2 cells after 24 hrs by MTT assay; type: functional, cell-based; details: HepG2, 24 h; method in brief: as §1

| SMILES | IC50 [1] | IC50 [2] | IC50 [3] | IC50 [4] | IC50 [5] |
| --- | --- | --- | --- | --- | --- |
| CC1(C)CC[C@]2(C(=O)O[C@@H]3O[C@H](CO[C@@H]4O[C@H](COC(=O)C[C@@](C)(O)CC(=O)O)[C@@H](O)[C@H](O)[C@H]4O[C@@H]4O[C@H](CO)[C@@H](O)[C@H](O)[C@H]4O)[C@@H](O)[C@H](O)[C@H]3O)[C@H](O)C[C@]3(C)C(=CC[C@@H]4[C@@]5(C)CC[C@H](O)[C@@](C)(C(=O)O[C@@H]6O[C@H](CO)[C@@H](O)[C@H](O)[C@H]6O)[C@@H]5CC[C@]43C)[C@@H]2C1 [DIANVERSICOSIDE A] | 2.8 µM | > 10 µM | 6.2 µM | 8.4 µM | > 10 µM |
| CC1(C)CC[C@]2(C(=O)O[C@@H]3O[C@H](CO[C@@H]4O[C@H](COC(=O)C[C@@](C)(O)CC(=O)O)[C@@H](O)[C@H](O)[C@H]4O[C@@H]4O[C@H](CO)[C@@H](O)[C@H](O)[C@H]4O)[C@@H](O)[C@H](O[C@@H]4O[C@H](CO)[C@@H](O)[C@H](O)[C@H]4O)[C@H]3O)[C@H](O)C[C@]3(C)C(=CC[C@@H]4[C@@]5(C)CC[C@H](O)[C@@](C)(C(=O)O)[C@@H]5CC[C@]43C)[C@@H]2C1 [DIANVERSICOSIDE B] | 3.1 µM | > 10 µM | 5.7 µM | 7.7 µM | > 10 µM |
| CC1(C)CC[C@]2(C(=O)O[C@@H]3O[C@H](CO[C@@H]4O[C@H](COC(=O)C[C@@](C)(O)CC(=O)O)[C@@H](O)[C@H](O)[C@H]4O[C@@H]4O[C@H](CO)[C@@H](O)[C@H](O)[C@H]4O)[C@@H](O)[C@H](O[C@@H]4O[C@H](CO)[C@@H](O)[C@H](O)[C@H]4O)[C@H]3O)CC[C@]3(C)C(=CC[C@@H]4[C@@]5(C)CC[C@H](O)[C@@](C)(C(=O)O)[C@@H]5CC[C@]43C)[C@@H]2C1 [DIANVERSICOSIDE D] | 3.4 µM | > 10 µM | 2.9 µM | 3.9 µM | > 10 µM |
| CC1(C)CC[C@]2(C(=O)O[C@@H]3O[C@H](CO[C@@H]4O[C@H](CO)[C@@H](O)[C@H](O)[C@H]4O[C@@H]4O[C@H](CO)[C@@H](O)[C@H](O)[C@H]4O)[C@@H](O)[C@H](O[C@@H]4O[C@H](CO)[C@@H](O)[C@H](O)[C@H]4O)[C@H]3O)[C@H](O)C[C@]3(C)C(=CC[C@@H]4[C@@]5(C)CC[C@H](O)[C@@](C)(C(=O)O[C@@H]6O[C@H](CO)[C@@H](O)[C@H](O)[C@H]6O)[C@@H]5CC[C@]43C)[C@@H]2C1 [DIANVERSICOSIDE E] | 3.5 µM | > 10 µM | 7.4 µM | 9.1 µM | > 10 µM |
| CC1(C)CC[C@]2(C(=O)O[C@@H]3O[C@H](CO[C@@H]4O[C@H](CO)[C@@H](O)[C@H](O)[C@H]4O[C@@H]4O[C@H](CO)[C@@H](O)[C@H](O)[C@H]4O)[C@@H](O)[C@H](O)[C@H]3O)[C@H](O)C[C@]3(C)C(=CC[C@@H]4[C@@]5(C)CC[C@H](O)[C@@](C)(C(=O)O[C@@H]6O[C@H](CO)[C@@H](O)[C@H](O)[C@H]6O)[C@@H]5CC[C@]43C)[C@@H]2C1 [DIANVERSICOSIDE F] | 4.4 µM | > 10 µM | 9.7 µM | 9.6 µM | > 10 µM |
| CC1(C)CC[C@]2(C(=O)O[C@@H]3O[C@H](CO[C@@H]4O[C@H](CO)[C@@H](O)[C@H](O)[C@H]4O[C@@H]4O[C@H](CO)[C@@H](O)[C@H](O)[C@H]4O)[C@@H](O)[C@H](O[C@@H]4O[C@H](CO)[C@@H](O)[C@H](O)[C@H]4O)[C@H]3O)CC[C@]3(C)C(=CC[C@@H]4[C@@]5(C)CC[C@H](O[C@@H]6OC[C@H](O)[C@H](O)[C@H]6O)[C@@](C)(C(=O)O)[C@@H]5CC[C@]43C)[C@@H]2C1 [DIANVERSICOSIDE G] | 3.3 µM | > 10 µM | 6.8 µM | 6.2 µM | > 10 µM |
| CC1(C)CC[C@]2(C(=O)O[C@@H]3O[C@H](CO[C@@H]4O[C@H](CO)[C@@H](O)[C@H](O)[C@H]4O[C@@H]4O[C@H](CO)[C@@H](O)[C@H](O)[C@H]4O)[C@@H](O)[C@H](O[C@@H]4O[C@H](CO)[C@@H](O)[C@H](O)[C@H]4O)[C@H]3O)CC[C@]3(C)C(=CC[C@@H]4[C@@]5(C)CC[C@H](O)[C@@](C)(C(=O)O)[C@@H]5CC[C@]43C)[C@@H]2C1 [VACCAROID A] | 7.8 µM | > 10 µM | 5.3 µM | 4.1 µM | > 10 µM |
| CC1(C)CC[C@]2(C(=O)O)CC[C@]3(C)C(=CC[C@@H]4[C@@]5(C)CC[C@H](O)[C@@](C)(C(=O)O[C@@H]6O[C@H](CO[C@@H]7O[C@H](CO)[C@@H](O)[C@H](O)[C@H]7O[C@@H]7O[C@H](CO)[C@@H](O)[C@H](O)[C@H]7O)[C@@H](O)[C@H](O[C@@H]7O[C@H](CO)[C@@H](O)[C@H](O)[C@H]7O)[C@H]6O)[C@@H]5CC[C@]43C)[C@@H]2C1 [VACCAROID C] | 3.8 µM | > 10 µM | 9.4 µM | 8.7 µM | > 10 µM |
